Data on 13 molecules can be found in ChEMBL document CHEMBL3112405, “A-ring modified betulinic acid derivatives as potent cancer preventive agents” (Bioorg Med Chem Lett, 2014).

For assay [1], the system named is Raji. Description: Chemopreventive activity in human Raji cells assessed as inhibition of TPA-induced EBV-early antigen activation by measuring EBV-EA positive cells at 100 molar ratio/20 ng/ml of TPA after 48 hrs by immunofluorescence analysis. It is filed as cell-based. Further details: scale not given: the % may be the effect or the level left. Particulars: human gammaherpesvirus 4. In a few lines: (§1)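 Raji cells (EBV genome-carrying, Burkitt's lymphoma-derived, virus non-producer), grown in RPMI-1640 with 10% FBS. Cells were incubated 48 h at 37 °C with n-butyric acid (4 mM), TPA ([…] = 20 ng, in DMSO) and test compound in DMSO at 10–1000 mol ratio/TPA. EBV-EA-positive cells were detected by indirect immunofluorescence using NPC patient serum, with at least 500 cells counted. Triplicates were run, expressed relative to the butyrate+TPA control (100%). Viability was checked by Trypan blue.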

The subject of assay [2] is Raji. Description: Chemopreventive activity in human Raji cells assessed as inhibition of TPA-induced EBV-early antigen activation by measuring EBV-EA positive cells at 500 molar ratio/20 ng/ml of TPA after 48 hrs by immunofluorescence analysis. Particulars: human gammaherpesvirus 4. Further details: scale not given: the % may be the effect or the level left. In kind it is cell-based. The method in brief: as §1

The species entered for assay [3] is Mus musculus. Description: Inhibition of DMBA-TPA-induced carcinogenesis in mouse skin assessed as reduction of number of papilloma at 85 nmol after 11 weeks relative to control. It is filed as functional. Also on record: scale not given: the % may be the effect or the level left. In a few lines:
(§2)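 Two-stage mouse skin model. Initiation used DMBA (390 nmol). Promotion used TPA (1.7 nmol) twice weekly, starting 1 week after initiation. Test compound (85 nmol) was given with TPA. Papilloma incidence (% of mice bearing papillomas) and average papillomas per mouse were monitored over 20 weeks against a TPA-alone control.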

For assay [4], the system named is Raji. In words: Chemopreventive activity in human Raji cells assessed as inhibition of TPA-induced EBV-early antigen activation by measuring EBV-EA positive cells at 1000 molar ratio/20 ng/ml of TPA after 48 hrs by immunofluorescence analysis relative to control. In kind it is cell-based. Also on record: scale not given: the % may be the effect or the level left. Particulars: human gammaherpesvirus 4. The method in brief:
as §1

Assay [5] can be described thus: Chemopreventive activity in human Raji cells assessed as molar ratio of compound required to inhibit 50% of control of inhibition of TPA-induced EBV-early antigen activation after 48 hrs by immunofluorescence analysis. In kind it is cell-based, human gammaherpesvirus 4. The method in brief:
(§3)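 Raji cells (EBV genome-carrying, virus non-producer; cultured in RPMI-1640 with 10% FBS) incubated 48 h at 37 °C with n-butyric acid (4 mM), TPA ([…] = 20 ng) and test compounds in DMSO. EBV-EA positive cells were detected by indirect immunofluorescence with NPC patient serum, counting ≥500 cells, triplicate. Results were expressed relative to the butyric acid+TPA control (100%). Viability was checked by Trypan blue.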

Assay [6] is filed under the species Mus musculus. Description: Inhibition of DMBA-TPA-induced carcinogenesis in mouse skin assessed as reduction of number of papilloma at 85 nmol after 8 weeks relative to control. It is filed as functional. Further details: scale not given: the % may be the effect or the level left. In a few lines:
as §2

In assay [7] the test system is Raji. In words: Chemopreventive activity in human Raji cells assessed as inhibition of TPA-induced EBV-early antigen activation by measuring EBV-EA positive cells at 10 molar ratio/20 ng/ml of TPA after 48 hrs by immunofluorescence analysis. It is filed as cell-based. Further details: scale not given: the % may be the effect or the level left. Particulars: human gammaherpesvirus 4. In a few lines:
as §3

The structures appear in SMILES notation.

With `C=C(C)[C@@H]1CC[C@]2(C)[C@H](CC[C@@H]3[C@H]4[C@H](C(C)C)CC[C@]4(C(=O)O)CC[C@]32C)[C@@]1(C)CCC(=O)O`, the Activity in assay [1] came to 65.1%; in assay [2], 26.6%; in assay [3], 10%; in assay [4], 0%; in assay [6] it was 0%; in assay [7] it was 91.6%. Moreover, the IC50 in assay [5] turned out to be 295 molar ratio.

In the case of `COc1cc(/C=C/C(=O)CC(=O)/C=C/c2ccc(O)c(OC)c2)ccc1O` [CURCUMIN], the Activity amounted to 81.7% in assay [1], 22.8% in assay [2], 0% in assay [4] and 100% in assay [7]. Moreover, the IC50 in assay [5] came to 341 molar ratio.

Take `COC(=O)CC[C@]1(C)[C@H]2CC[C@@H]3[C@H]4[C@H](C(C)C)CC[C@]4(C(=O)O)CC[C@@]3(C)[C@]2(C)CC[C@H]1C(C)CO` (stereo partly drawn): the Activity was 68.1% in assay [1]; 31.6% in assay [2]; 10% in assay [3]; 0% in assay [4]; 0% in assay [6]; 96.3% in assay [7]. In addition, the IC50 in assay [5] stood at 323 molar ratio.

Regarding `COC(=O)CC[C@]1(C)[C@H]2CC[C@@H]3[C@H]4[C@H](C(C)C)CC[C@]4(C(=O)O)CC[C@@]3(C)[C@]2(C)CC[C@H]1C(C)COC(C)=O` (stereo partly drawn), the Activity in assay [1] worked out at 68.8%; in assay [2], 33.8%; in assay [4] it was 0%; in assay [7] it was 98.2%. Also, in assay [5], the IC50 turned out to be 335 molar ratio.

On to `CC(=O)NCCCCCCCNC(=O)[C@]12CC[C@@H](C(C)C)[C@@H]1[C@H]1CC[C@@H]3[C@@]4(C)CCC(=O)OC(C)(C)[C@@H]4CC[C@@]3(C)[C@]1(C)CC2`, for which the Activity in assay [1] was 83.2%; in assay [2], 61.4%; in assay [4] it was 15.3%; in assay [7], 100%. Besides, the IC50 in assay [5] was 523 molar ratio.

`C=C(C)[C@@H]1CC[C@]2(C)[C@H](CC[C@@H]3[C@H]4[C@H](C(C)C)CC[C@]4(C(=O)NCCCCCCCNC(C)=O)CC[C@]32C)[C@@]1(C)CCC(=O)O`: the Activity was 76.3% in assay [1], 50.2% in assay [2], 6.7% in assay [4] and 100% in assay [7]. Besides, the IC50 in assay [5] came out at 460 molar ratio.

For the molecule `C=C(C)[C@@H]1CC[C@]2(C(=O)O)CC[C@]3(C)[C@H](CC[C@@H]4[C@@]5(C)CC[C@H](OC(=O)CC(C)(C)C(=O)O)C(C)(C)[C@@H]5CC[C@]43C)[C@@H]12` [BEVIRIMAT], the results for the Activity in assay [1], in assay [2] and in assay [4] were 74.2%, 36.1% and 6.1%, respectively. Further, the IC50 in assay [5] was determined as 396 molar ratio.

In the case of `C=C(C)[C@@H]1CC[C@]2(C)[C@H](CC[C@@H]3[C@H]4[C@H](C(C)C)CC[C@]4(C(=O)O)CC[C@]32C)[C@@]1(C)CCC(=O)OC`, the Activity in assay [1] stood at 66.9%; in assay [2], 29.1%; in assay [4], 0%; in assay [7], 94.2%. In assay [5], the IC50 stood at 311 molar ratio.

Turning to `CC(=O)NCCCCCCCNC(=O)[C@]12CC[C@@H](C(C)C)[C@@H]1[C@H]1CC[C@@H]3[C@@](C)(CCC(=O)O)[C@H](C(C)COC(=O)CC(C)(C)C(=O)O)CC[C@@]3(C)[C@]1(C)CC2` (stereo partly drawn), the Activity was 81.3% in assay [1], 57.2% in assay [2], 11.3% in assay [4] and 100% in assay [7]. Moreover, the IC50 in assay [5] was 501 molar ratio.

Regarding `C=C(C)[C@@H]1CC[C@]2(C)[C@H](CC[C@@H]3[C@H]4[C@H](C(C)C)CC[C@]4(C(=O)NCCCCCCCNC(C)=O)CC[C@]32C)[C@@]1(C)CCC(=O)OC`, the Activity in assay [1] is 77.2%; in assay [2], 54.4%; in assay [4], 7.1%; in assay [7] it was 100%. Also, the IC50 in assay [5] is recorded as 479 molar ratio.

As to `COC(=O)CC[C@]1(C)[C@H]2CC[C@@H]3[C@H]4[C@H](C(C)C)CC[C@]4(C(=O)NCCCCCCCNC(C)=O)CC[C@@]3(C)[C@]2(C)CC[C@H]1C(C)COC(C)=O` (stereo partly drawn), the Activity turned out to be 79.4% in assay [1], 56% in assay [2], 7.8% in assay [4] and 100% in assay [7]. Moreover, the IC50 in assay [5] came to 490 molar ratio.

For the molecule `COC(=O)CC[C@]1(C)[C@H]2CC[C@@H]3[C@H]4[C@H](C(C)C)CC[C@]4(C(=O)O)CC[C@@]3(C)[C@]2(C)CC[C@H]1C(C)COC(=O)CC(C)(C)C(=O)O` (stereo partly drawn), the Activity worked out at 71.3% in assay [1], 36.4% in assay [2], 3.7% in assay [4] and 100% in assay [7]. Also, the IC50 in assay [5] is given as 386 molar ratio.

With `CC(=O)NCCCCCCCNC(=O)[C@]12CC[C@@H](C(C)C)[C@@H]1[C@H]1CC[C@@H]3[C@@](C)(CCC(=O)O)[C@H](C(C)CO)CC[C@@]3(C)[C@]1(C)CC2` (stereo partly drawn), the Activity in assay [1] turned out to be 77.5%; in assay [2] it was 52.1%; in assay [4], 6.6%; in assay [7], 100%. In addition, the IC50 in assay [5] was 471 molar ratio.
